ChEMBL document CHEMBL5260794, “Synthesis and biological evaluation of a new class of benzothiazines as neuroprotective agents” (Eur J Med Chem, 2017)
Calls of active or inactive are those of the source. No cut-off for these calls is given here.

Experiments:
Rattus norvegicus [1] = species: Rattus norvegicus; assay: Neuroprotective activity against oxygen glucose deprivation/reperfusion-induced Wistar rat cortical brain assessed as reduction in LDH release relative to control; assay type: functional; set-up: concentration or dose not given beside the values
Summary of the method: (§1)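 Male Wistar rat cortical slices (400 μm) in oxygenated ACSF, pH 7.4, 1 h at room temperature, then 30 min at 37 °C. OGD for 30 min in glucose-free ACSF with 11 mM sucrose under 95% N₂/5% CO₂. Compound added in the reoxygenation buffer. Glutamate and LDH release measured. Mean ± SEM of at least four experiments, ANOVA with Dunnett test.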

SH-SY5Y [2] = assay: Neuroprotective activity against glutamate-induced toxicity in human SH-SY5Y cells assessed as reduction in sub G0/G1 phase cells at 10 uM pretreated for 1 hr followed by glutamate challenge measured after 24 hrs by propidium staining based flow cytometry; assay type: functional, cell-based; settings: time 25.0 hrs
Summary of the method: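 SH-SY5Y cells (2.5 x 10⁵ cells/mL) pretreated 1 h with compound, then given glutamate 50 mM for 24 h. Cells fixed in 70% ethanol (30 min, 4 °C), held at -20 °C for at least 24 h, stained with propidium iodide. Flow cytometry on at least 1x10⁴ cells, cell-cycle phases and sub-G₀/G₁ fraction quantified. 4 independent experiments.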

SH-SY5Y [3] = assay: Neuroprotective activity against glutamate-induced toxicity in human SH-SY5Y cells assessed as reduction in cell rounding at 10 uM pretreated for 1 hr followed by glutamate challenge measured after 24 hrs by phase-contrast light microscopic analysis; assay type: functional, cell-based; settings: time 25.0 hrs
Summary of the method: (§2)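 SH-SY5Y cells attached 24 h, then pretreated 1 h with compound (0.1-10 μM) before glutamate 50 mM for 24 h. Viability by MTT. Morphology under phase-contrast microscope, scored by the USP 28 grade scale (0-4). Mean ± SEM of 4 independent experiments run in triplicate or quadruplicate, ANOVA with Dunnett test.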

Rattus norvegicus [4] = species: Rattus norvegicus; assay: Neuroprotective activity against oxygen glucose deprivation/reperfusion-induced Wistar rat cortical brain assessed as concentration required to reduce glutamate release by measuring efficacy window; assay type: functional; summary of the method: as §1
SH-SY5Y [5] = assay: Neuroprotective activity against glutamate-induced toxicity in human SH-SY5Y cells assessed as reduction in ROS production measured after 24 hrs by DCFH-DA staining based assay; assay type: functional, cell-based; settings: dose 0.1-10 µM
Summary of the method: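 Human SH-SY5Y neuroblastoma cells were preloaded with DCFH-DA (5 μM, 30 min) and washed in PBS. They were then pretreated for 1 h with compound (0.1-10 μM; DMSO stock diluted in PBS, final DMSO <0.01%) and challenged with glutamate (50 mM). Fluorescence (ex 485/em 535 nm) was read at 24 h and expressed as % inhibition of glutamate-induced ROS. Data are mean ± SEM of 4 experiments run in triplicate or quadruplicate.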

SH-SY5Y [6] = assay: Neuroprotective activity against glutamate-induced toxicity in human SH-SY5Y cells assessed as reduction in condensed and fragmented nuclei at 10 uM pretreated for 1 hr followed by glutamate challenge measured after 24 hrs by DAPI staining based assay (reference value: 16.9 +/- 1.5%); assay type: functional, cell-based; settings: time 25.0 hrs
Summary of the method: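 Cells pretreated 1 h with compound (0.1-10 μM), then glutamate 50 mM for 24 h. DAPI staining; cells with condensed or fragmented nuclei scored as apoptotic, reported as percentage. Mean ± SEM of 4 independent experiments.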

SH-SY5Y [7] = assay: Neuroprotective activity against glutamate-induced toxicity in human SH-SY5Y cells assessed as reduction in cell shrinkage at 10 uM pretreated for 1 hr followed by glutamate challenge measured after 24 hrs by phase-contrast light microscopic analysis; assay type: functional, cell-based; settings: time 25.0 hrs; summary of the method: as §2
[8] = Cytotoxicity against human SH-SY5Y cells assessed as cell viability at 10 uM measured after 24 hrs by MTT assay; assay type: toxicity, cell-based
Summary of the method: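 SH-SY5Y cells (RPMI 1640, 10% FBS, 37 °C, 5% CO₂, exponential growth) seeded 8 x 10⁴ cells/mL and left to attach 24 h, then exposed to compound alone for 24 h. MTT viability read. Morphology graded 0-4 on the USP 28 scale under phase contrast. Compound diluted from DMSO stock in PBS, final DMSO <0.01%.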

SH-SY5Y [9] = assay: Neuroprotective activity against 6-OHDA-induced toxicity in human SH-SY5Y cells assessed as reduction in ROS production by DCFH-DA staining based assay; assay type: functional, cell-based; settings: dose 0.1-10 µM
Summary of the method: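 SH-SY5Y cells loaded with DCFH-DA (5 μM, 30 min) and washed. Pretreated 1 h with compound (0.1-10 μM), then 6-OHDA 55 μM. Fluorescence (ex 485/em 535 nm) read at 1 h or 24 h and expressed as % inhibition of 6-OHDA-induced ROS. 4 independent experiments.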

SH-SY5Y [10] = assay: Neuroprotective activity against 6-OHDA-induced toxicity in human SH-SY5Y cells assessed as cell viability at 0.1 uM pretreated for 1 hr followed by 6-OHDA challenge measured after 2 hrs by MTT assay; assay type: functional, cell-based; settings: time 3.0 hrs
Rattus norvegicus [11] = species: Rattus norvegicus; assay: Inhibition of transient voltage-dependent sodium current in Wistar rat brain piriform cortex layer at 50 uM by whole cell patch clamp method relative to control; assay type: functional
SH-SY5Y [12] = assay: Neuroprotective activity against 6-OHDA-induced toxicity in human SH-SY5Y cells assessed as increase in cell viability at 10 uM pretreated for 1 hr followed by 6-OHDA challenge measured after 2 hrs by MTT assay; assay type: functional, cell-based; settings: time 3.0 hrs
Summary of the method: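 SH-SY5Y cells attached 24 h, then pretreated 1 h with compound (0.1-10 μM) and challenged with 6-OHDA 55 μM for 2 h. 6-OHDA made fresh in nitrogen-gassed 5 μM ascorbic acid, and controls received medium with ascorbic acid. Viability by MTT. Mean ± SEM of 4 independent experiments run in triplicate or quadruplicate, ANOVA with Dunnett test.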

SH-SY5Y [13] = assay: Neuroprotective activity against glutamate-induced toxicity in human SH-SY5Y cells assessed as cell viability at 10 uM pretreated for 1 hr followed by glutamate challenge measured after 24 hrs by MTT assay; assay type: functional; settings: time 25 hrs, read-out: Activity; summary of the method: as §2
SH-SY5Y [14] = assay: Neuroprotective activity against glutamate-induced toxicity in human SH-SY5Y cells assessed as reduction in ROS production at 10 uM measured after 24 hrs by DCFH-DA staining based assay relative to control; assay type: functional; set-up: scale not given: the % may be the effect or the level left
Summary of the method: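 SH-SY5Y cells loaded with DCFH-DA (5 μM, 30 min) and washed before treatment. Pretreated 1 h with compound (0.1-10 μM), then glutamate 50 mM. Fluorescence (ex 485/em 535 nm) read at 1 h or 24 h and expressed as % inhibition of glutamate-induced ROS. 4 independent experiments.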

Rattus norvegicus [15] = species: Rattus norvegicus; assay: Neuroprotective activity against oxygen glucose deprivation/reperfusion-induced Wistar rat cortical brain assessed as concentration required to reduce LDH release by measuring efficacy window; assay type: functional; summary of the method: as §1
SH-SY5Y [16] = assay: Neuroprotective activity against 6-OHDA-induced toxicity in human SH-SY5Y cells assessed as reduction in ROS production at 0.1 uM pretreated for 1 hr followed by 6-OHDA challenge measured after 2 hrs by DCFH-DA staining based assay; assay type: functional, cell-based; settings: time 3.0 hrs
SH-SY5Y [17] = assay: Neuroprotective activity against 6-OHDA-induced toxicity in human SH-SY5Y cells assessed as reduction in condensed and fragmented nuclei at 0.1 uM pretreated for 1 hr followed by 6-OHDA challenge measured after 2 hrs by DAPI staining based assay relative to control; assay type: functional, cell-based; settings: time 3.0 hrs
SH-SY5Y [18] = assay: Neuroprotective activity against glutamate-induced toxicity in human SH-SY5Y cells assessed as reduction in grade 2 to 3 toxicity at 10 uM pretreated for 1 hr followed by glutamate challenge measured after 24 hrs by phase-contrast light microscopic analysis; assay type: functional, cell-based; settings: time 25.0 hrs; summary of the method: as §2
Rattus norvegicus [19] = species: Rattus norvegicus; assay: Neuroprotective activity against oxygen glucose deprivation/reperfusion-induced Wistar rat cortical brain assessed as reduction in glutamate release relative to control; assay type: functional; set-up: concentration or dose not given beside the values; summary of the method: as §1

Row | SMILES | Activity (Rattus norvegicus [1]) [%] | Activity (SH-SY5Y [2]) | Activity (SH-SY5Y [3]) | Efficacy (Rattus norvegicus [4]) [µM] | Activity (SH-SY5Y [5]) | Activity (SH-SY5Y [6]) | Activity (SH-SY5Y [7]) | viability reduction at 24 h, 10 µM [8] [%] | Activity (SH-SY5Y [9]) | Activity (SH-SY5Y [10]) | inhibition in vivo at 50 µM (Rattus norvegicus [11]) [%] | Activity (SH-SY5Y [12]) | viability at 10 µM (SH-SY5Y [13]) [%] | Activity (SH-SY5Y [14]) [%] | Efficacy (Rattus norvegicus [15]) [µM] | Activity (SH-SY5Y [16]) | Activity (SH-SY5Y [17]) | Activity (SH-SY5Y [18]) | Activity (Rattus norvegicus [19]) [%]
1 | CCCN(CCC)/C(C)=N/C1=Nc2ccccc2CS1 | 58.2 | Active | Active | 0.1 | Dose-Dependent Effect | Active | Active | 10 | Dose-Dependent Effect | Active | 15.9 | Active | 65 | 20 | 0.1 | Active | Active | Active | 90.5
2 | CCN(CC)/C(C)=N/C1=Nc2ccccc2CS1 | 72.4 | Active | Active | 0.1 | Dose-Dependent Effect | Active | Active | 10 | Dose-Dependent Effect | Active | 51.9 | Active | 65 | 20 | 0.1 | Active | Active | Active | 100
